# Measurements from ChEMBL document CHEMBL4257453, “Identification of karanjin isolated from the Indian beech tree as a potent CYP1 enzyme inhibitor with cellular efficacy via screening of a natural product repository” (Medchemcomm, 2018).
# Legend:
# Cytochrome P450 1A2 = biological target: T1, Cytochrome P450 1A2 (Homo sapiens, UniProt P05177); assay: Inhibition of human recombinant CYP1A2 expressed in HEK293 cells using 3-cyano-7-ethoxycoumarin substrate preincubated for 30 mins followed by substrate addition and measured after 60 mins by fluorescence assay relative to control; type: ADME, cell-based
# T1 sequence (P05177 whole entry): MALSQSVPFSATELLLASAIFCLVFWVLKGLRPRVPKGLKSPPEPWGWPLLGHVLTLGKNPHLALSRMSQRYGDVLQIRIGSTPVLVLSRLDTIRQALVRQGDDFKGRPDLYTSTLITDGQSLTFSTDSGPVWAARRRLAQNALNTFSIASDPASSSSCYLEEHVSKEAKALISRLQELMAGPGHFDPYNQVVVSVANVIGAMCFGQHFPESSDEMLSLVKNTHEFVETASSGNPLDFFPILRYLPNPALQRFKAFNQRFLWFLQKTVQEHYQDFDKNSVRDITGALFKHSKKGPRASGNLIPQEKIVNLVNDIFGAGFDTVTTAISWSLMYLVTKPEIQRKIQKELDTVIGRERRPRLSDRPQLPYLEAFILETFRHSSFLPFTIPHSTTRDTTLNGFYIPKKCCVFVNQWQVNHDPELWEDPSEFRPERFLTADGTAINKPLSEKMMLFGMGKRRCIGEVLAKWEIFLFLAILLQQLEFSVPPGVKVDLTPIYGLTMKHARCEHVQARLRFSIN
# Outline: (§1)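 HEK293 cells adapted to suspension and transiently transfected with pcDNA3.1 plasmids carrying the individual CYP; 100×10^3 cells per well in triplicate. […] Fluorogenic substrate is then added at 5 μM and fluorescence read for 60 min.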
# CYP1A1 [1] = biological target: T2, CYP1A1 (Homo sapiens, UniProt P04798); assay: Inhibition of human recombinant CYP1A1 expressed in HEK293 cells at 10 uM using 7-ethoxyresorufin substrate preincubated for 30 mins followed by substrate addition and measured after 60 mins by fluorescence assay relative to control; type: cell-based; conditions: HEK293 cells expressing human recombinant CYP1A1, probe 7-ethoxyresorufin; outline: as §1
# T2 sequence (P04798 whole entry): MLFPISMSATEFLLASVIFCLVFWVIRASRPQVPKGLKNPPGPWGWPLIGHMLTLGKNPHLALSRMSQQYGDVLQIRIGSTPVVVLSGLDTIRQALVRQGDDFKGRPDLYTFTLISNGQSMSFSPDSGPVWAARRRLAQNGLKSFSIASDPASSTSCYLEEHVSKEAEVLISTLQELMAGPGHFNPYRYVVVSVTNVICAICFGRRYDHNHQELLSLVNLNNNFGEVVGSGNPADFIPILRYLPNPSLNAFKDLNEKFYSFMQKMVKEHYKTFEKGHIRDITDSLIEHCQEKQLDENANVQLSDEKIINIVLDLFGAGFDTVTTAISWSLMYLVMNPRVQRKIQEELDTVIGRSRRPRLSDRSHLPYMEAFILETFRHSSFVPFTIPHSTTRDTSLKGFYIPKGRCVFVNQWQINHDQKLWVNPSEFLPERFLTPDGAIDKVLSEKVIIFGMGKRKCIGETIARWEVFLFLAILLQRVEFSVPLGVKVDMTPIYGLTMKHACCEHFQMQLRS
# CYP1A1 [2] = biological target: T2, CYP1A1; assay: Inhibition of recombinant human CYP1A1 expressed in baker's yeast-derived microsomes (Sacchrosomes) at 10 uM using 7-ethoxyresorufin substrate by EROD assay relative to control; conditions: probe 7-ethoxyresorufin
# Outline: (§2)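 Yeast microsomes carrying recombinant CYP (Sacchrosomes). Substrates per isoform are 7-ethoxyresorufin, 3-cyano-7-ethoxycoumarin, EOMCC or dibenzylfluorescein, read as endpoint fluorescence. Background from compound-only wells without enzyme is subtracted. Independent triplicate runs; α-naphthoflavone positive control.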
# Cytochrome P450 1A1 = biological target: T3, Cytochrome P450 1A1 (Homo sapiens, UniProt P04798); assay: Inhibition of human recombinant CYP1A1 expressed in HEK293 cells using 7-ethoxyresorufin substrate preincubated for 30 mins followed by substrate addition and measured after 60 mins by fluorescence assay relative to control; type: cell-based; outline: as §1
# T3 sequence (P04798 whole entry): T2 sequence (P04798 whole entry)
# CYP2C19 = CYP2C19 (Homo sapiens, UniProt P33261); assay: Inhibition of recombinant human CYP2C19 expressed in baker's yeast-derived microsomes (Sacchrosomes) at 10 uM using 3-cyano-7-ethoxycoumarin substrate by EROD assay relative to control; type: ADME; conditions: probe 3-cyano-7-ethoxycoumarin
# Outline: as §2, with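 “(Sacchrosomes). […]” for “(Sacchrosomes).”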
# Homo sapiens = species: Homo sapiens; assay: Selectivity index, ratio of IC50 for inhibition of human recombinant CYP1B1 expressed in HEK293 cells by fluorescence assay to IC50 for inhibition of human recombinant CYP1A1 expressed in HEK293 cells by fluorescence assay; type: cell-based
# Outline: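 HEK293 suspension cells transiently transfected with pcDNA3.1/CYP1B1 or pcDNA3.1/CYP1A1, 100×10^3 cells per well in triplicate. Compound (1 nM to 30 μM) preincubated 30 min at 37 °C, 8% CO2. 7-Ethoxyresorufin then added at 5 μM, and resorufin fluorescence (EROD) read over 60 min. IC50 taken from concentration-response for each isoform; index = CYP1B1 IC50 / CYP1A1 IC50.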
# Cytochrome P450 2D6 = Cytochrome P450 2D6 (Homo sapiens, UniProt P10635); assay: Inhibition of human recombinant CYP2D6 expressed in HEK293 cells using 7-ethoxy-methyloxy-3-cyanocoumarin substrate substrate preincubated for 30 mins followed by substrate addition and measured after 60 mins by fluorescence assay relative to control; type: ADME, cell-based; outline: as §1
# Cytochrome P450 3A4 = Cytochrome P450 3A4 (Homo sapiens, UniProt P08684); assay: Inhibition of human recombinant CYP3A4 expressed in HEK293 cells using dibenzylfluorescein substrate substrate preincubated for 30 mins followed by substrate addition and measured after 60 mins by fluorescence assay relative to control; type: ADME, cell-based
# Outline: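 HEK293 cells adapted to suspension and transiently transfected with pcDNA3.1 plasmids carrying the individual CYP; 100×10^3 cells per well in triplicate. Fluorogenic substrate is then added at 5 μM and fluorescence read for 60 min.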
# CYP1A2 = biological target: T4, CYP1A2 (Homo sapiens, UniProt P05177); assay: Inhibition of recombinant human CYP1A2 expressed in baker's yeast-derived microsomes (Sacchrosomes) at 10 uM using 3-cyano-7-ethoxycoumarin substrate by EROD assay relative to control; type: ADME; conditions: probe 3-cyano-7-ethoxycoumarin; outline: as §2
# T4 sequence (P05177 whole entry): T1 sequence (P05177 whole entry)
# CYP3A4 = CYP3A4 (Homo sapiens, UniProt P08684); assay: Inhibition of recombinant human CYP3A4 expressed in baker's yeast-derived microsomes (Sacchrosomes) at 10 uM using dibenzylfluorescein substrate by EROD assay relative to control; type: ADME; conditions: probe dibenzylfluorescein
# Outline: as §2, with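 “(Sacchrosomes). […]” for “(Sacchrosomes).”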
# CYP2D6 = CYP2D6 (Homo sapiens, UniProt P10635); assay: Inhibition of recombinant human CYP2D6 expressed in baker's yeast-derived microsomes (Sacchrosomes) at 10 uM using 7-ethoxy-methyloxy-3-cyanocoumarin substrate by EROD assay relative to control; type: ADME; conditions: probe 7-ethoxy-methyloxy-3-cyanocoumarin
# Outline: as §2, with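 “(Sacchrosomes). […]” for “(Sacchrosomes).”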
# Cytochrome P450 2C9 = Cytochrome P450 2C9 (Homo sapiens, UniProt P11712); assay: Inhibition of human recombinant CYP2C9 expressed in HEK293 cells using 3-cyano-7-ethoxycoumarin substrate substrate preincubated for 30 mins followed by substrate addition and measured after 60 mins by fluorescence assay relative to control; type: ADME, cell-based; outline: as §1
# Sequence of Cytochrome P450 2C9 (P11712 whole entry): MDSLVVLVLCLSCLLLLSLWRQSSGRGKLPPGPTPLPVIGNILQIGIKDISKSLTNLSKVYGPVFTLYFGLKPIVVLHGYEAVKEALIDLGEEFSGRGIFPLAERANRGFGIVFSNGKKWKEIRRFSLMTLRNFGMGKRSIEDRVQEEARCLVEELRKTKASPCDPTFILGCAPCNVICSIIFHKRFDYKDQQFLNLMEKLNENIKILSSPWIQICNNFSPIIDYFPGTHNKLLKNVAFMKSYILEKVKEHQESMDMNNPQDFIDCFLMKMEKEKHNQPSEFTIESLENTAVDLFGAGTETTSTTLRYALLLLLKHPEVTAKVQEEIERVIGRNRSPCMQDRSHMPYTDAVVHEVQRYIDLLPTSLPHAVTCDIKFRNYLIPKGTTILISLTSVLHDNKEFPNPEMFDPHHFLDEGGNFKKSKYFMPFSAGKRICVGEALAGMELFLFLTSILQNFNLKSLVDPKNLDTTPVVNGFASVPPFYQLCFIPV
# Sequence of CYP2C19 (P33261 whole entry): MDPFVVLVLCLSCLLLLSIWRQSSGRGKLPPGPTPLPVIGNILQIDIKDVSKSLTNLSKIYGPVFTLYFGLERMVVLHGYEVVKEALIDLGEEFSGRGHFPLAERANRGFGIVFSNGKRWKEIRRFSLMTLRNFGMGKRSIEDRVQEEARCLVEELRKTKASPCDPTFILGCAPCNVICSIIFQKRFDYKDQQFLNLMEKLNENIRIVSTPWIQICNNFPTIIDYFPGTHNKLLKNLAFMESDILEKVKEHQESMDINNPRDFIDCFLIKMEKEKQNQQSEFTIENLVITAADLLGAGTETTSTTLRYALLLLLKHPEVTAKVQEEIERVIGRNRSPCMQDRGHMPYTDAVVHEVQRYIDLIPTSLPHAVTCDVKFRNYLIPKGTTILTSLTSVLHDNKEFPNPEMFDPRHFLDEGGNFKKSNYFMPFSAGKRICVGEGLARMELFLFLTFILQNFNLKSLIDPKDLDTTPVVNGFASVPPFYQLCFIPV
# Sequence of CYP3A4 (P08684 whole entry): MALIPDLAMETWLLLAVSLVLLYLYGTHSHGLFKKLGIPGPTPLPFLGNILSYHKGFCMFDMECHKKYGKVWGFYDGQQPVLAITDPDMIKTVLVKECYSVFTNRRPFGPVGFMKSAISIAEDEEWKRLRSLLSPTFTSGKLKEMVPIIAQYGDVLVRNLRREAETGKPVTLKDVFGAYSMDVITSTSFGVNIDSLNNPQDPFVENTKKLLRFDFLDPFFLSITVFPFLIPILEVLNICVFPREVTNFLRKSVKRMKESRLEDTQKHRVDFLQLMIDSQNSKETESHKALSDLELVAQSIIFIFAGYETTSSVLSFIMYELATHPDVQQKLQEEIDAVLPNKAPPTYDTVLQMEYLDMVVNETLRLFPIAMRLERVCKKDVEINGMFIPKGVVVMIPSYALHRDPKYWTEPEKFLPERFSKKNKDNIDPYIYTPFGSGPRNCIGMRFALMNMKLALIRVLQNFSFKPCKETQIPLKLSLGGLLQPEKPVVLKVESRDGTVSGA
# Sequence of Cytochrome P450 3A4 (P08684 whole entry): as above
# Sequence of Cytochrome P450 2D6 (P10635 whole entry): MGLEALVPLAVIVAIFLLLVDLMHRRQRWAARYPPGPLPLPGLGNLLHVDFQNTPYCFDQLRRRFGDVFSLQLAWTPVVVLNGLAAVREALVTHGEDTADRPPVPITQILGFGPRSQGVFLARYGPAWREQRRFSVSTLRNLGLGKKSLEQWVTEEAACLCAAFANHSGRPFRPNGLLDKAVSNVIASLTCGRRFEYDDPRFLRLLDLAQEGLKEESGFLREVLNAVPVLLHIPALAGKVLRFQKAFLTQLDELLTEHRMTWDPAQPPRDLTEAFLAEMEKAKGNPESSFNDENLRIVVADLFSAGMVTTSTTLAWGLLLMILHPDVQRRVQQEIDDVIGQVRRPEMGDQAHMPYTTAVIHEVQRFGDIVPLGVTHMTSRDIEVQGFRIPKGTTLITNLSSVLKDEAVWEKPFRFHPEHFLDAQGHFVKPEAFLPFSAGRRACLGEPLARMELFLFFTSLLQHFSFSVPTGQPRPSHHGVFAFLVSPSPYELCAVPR
# Sequence of CYP2D6 (P10635 whole entry): as above
SMILES,IC50 (Cytochrome P450 1A2) [nM],Ki (Cytochrome P450 1A2) [nM],"inhibition at 1 h, 10 µM (CYP1A1 [1]) [%]",inhibition at 10 µM (CYP1A1 [2]) [%],IC50 (Cytochrome P450 1A1) [nM],Ki (Cytochrome P450 1A1) [nM],inhibition at 10 µM (CYP2C19) [%],Ratio IC50 (Homo sapiens),IC50 (Cytochrome P450 2D6) [nM],IC50 (Cytochrome P450 3A4) [nM],inhibition at 10 µM (CYP1A2) [%],inhibition at 10 µM (CYP3A4) [%],inhibition at 10 µM (CYP2D6) [%],IC50 (Cytochrome P450 2C9) [nM]
COc1c2ccoc2cc2oc(=O)ccc12 [BERGAPTEN],90,60,91,68,80,60,5,192,> 10000,> 10000,73,3,9,> 10000
COc1c2ccoc2c(OC)c2oc(=O)ccc12 [ISOPIMPINELLIN],40,28,91,71,20,12,0,319,> 10000,> 10000,62,0,0,> 10000
